Measurements from PubChem BioAssay AID602194 (The Scripps Research Institute Molecular Screening Center, 2012).
Screen size: about 2,400 compounds; about 140 (5.8%) were called active.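 How the source made its calls: active means mean activation across replicates exceeds the hit threshold derived in the earlier primary screen (cut at about 18% in these data); inactive means the rest.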 Only a sample is shown.

target: Mu-type opioid receptor (Homo sapiens) + Delta-type opioid receptor (Homo sapiens) (UniProt P35372+P41143); experiment: agonists of MOR-DOR heterodimerization, counter-screen for MC4R biased agonist project, cell-based, luminescence (AID 602194); conditions: U2OS PathHunter beta-arrestin, beta-gal luminescence; at 9.2 µM; active compounds read high; percent of deltorphin B response, DMSO zero;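 further: 100% = deltorphin B at 0.9 µM final and 0% = DMSO alone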
Sequence (P35372 whole entry, looked up): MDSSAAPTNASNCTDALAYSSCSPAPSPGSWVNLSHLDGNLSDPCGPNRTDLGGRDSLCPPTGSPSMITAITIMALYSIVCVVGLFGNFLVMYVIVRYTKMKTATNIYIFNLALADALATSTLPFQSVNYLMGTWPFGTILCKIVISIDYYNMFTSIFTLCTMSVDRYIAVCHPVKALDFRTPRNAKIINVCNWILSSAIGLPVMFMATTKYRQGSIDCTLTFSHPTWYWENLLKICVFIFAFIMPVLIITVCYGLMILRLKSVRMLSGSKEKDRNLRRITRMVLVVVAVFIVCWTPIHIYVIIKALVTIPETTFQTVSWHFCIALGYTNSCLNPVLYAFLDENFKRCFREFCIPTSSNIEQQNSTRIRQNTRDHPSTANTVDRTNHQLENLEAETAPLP
Sequence (P41143 whole entry, looked up): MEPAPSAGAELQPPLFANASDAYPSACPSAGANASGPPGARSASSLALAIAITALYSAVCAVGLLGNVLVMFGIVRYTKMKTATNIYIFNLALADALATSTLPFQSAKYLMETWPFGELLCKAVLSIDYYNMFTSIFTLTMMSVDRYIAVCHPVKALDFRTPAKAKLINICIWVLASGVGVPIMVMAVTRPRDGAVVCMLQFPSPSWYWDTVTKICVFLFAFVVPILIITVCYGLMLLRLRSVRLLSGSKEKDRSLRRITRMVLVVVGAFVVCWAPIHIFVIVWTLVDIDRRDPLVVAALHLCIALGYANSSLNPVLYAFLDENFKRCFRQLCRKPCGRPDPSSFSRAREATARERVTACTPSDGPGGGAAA
Summary of the method: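 Material: U2OS Mu-Delta cells coexpressing OPRM1, OPRD1 and beta-arrestin. Schedule: 23 h growth, 3 h compound 37 °C, 1 h detection. Measured by: beta-gal complementation luminescence. Read-out: percent activation, mean of triplicates, scaled between DMSO and Deltorphin B. Control set: Deltorphin B high, DMSO low. Repeats: three replicates.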

Compound	activation
CCN1CCC2(CC1)N=C(c1ccc(F)cc1)C(=S)N2C(=O)c1ccc(C)cc1	52% (active)
COc1c(Cl)cc(C(=O)Nc2ccc(Cl)cn2)cc1Cl	7.15% (inactive)
COc1ccc(C)c(Cn2c(-c3nonc3N)nc3ccccc32)c1	5.04% (inactive)
CCOC(=O)c1c(-c2ccc(C)cc2C)csc1NC(=O)CSc1nnnn1C	7.04% (inactive)
N#CCC(=O)N/N=C/c1cn(Cc2ccc3ccccc3c2)c2ccccc12	25.5% (active)
CCN(CC)S(=O)(=O)c1ccc(C)c(NC(=O)COc2ccc(Br)cc2Cl)c1	6.67% (inactive)
O=C(/C=C/c1c(Cl)cccc1Cl)NCc1ccccc1	5.53% (inactive)
COc1ccc(S(=O)(=O)N/N=C\c2ccc(OC)c(COc3ccc(C)cc3[N+](=O)[O-])c2)cc1	3.27% (inactive)
O=C1N/C(=C/c2cccn2-c2ccccc2)C(=O)N1c1cccc(Cl)c1	6.05% (inactive)
Cn1c(=S)sc2ccc3ccccc3c21	6.66% (inactive)
Cc1cc(/C=C(/C#N)C(=O)Nc2ccc(Cl)cc2)c(C)n1-c1cccnc1	4.36% (inactive)
COc1ccc(C(=O)n2nc(-c3ccc(C)cc3)nc2N)cc1OC	4.64% (inactive)
Cc1ccc(C(=O)Nc2ccc(NC(=O)c3cccs3)cc2)c(C)c1	6.51% (inactive)
Cc1ccc(NC(=O)Nc2ccccc2)c(Br)c1	7.33% (inactive)
Cc1ccc(-n2cc3ccc([N+](=O)[O-])cc3n2)cc1	7.27% (inactive)
CC(C)c1ccc2c(c1)c(SC(C)(C)C)c(CC(C)(C)C(=O)O)n2Cc1ccc(Cl)cc1	4.65% (inactive)
CCC(=O)c1cc2c(cc1NC(=O)c1cccs1)OCCO2	3.16% (inactive)

Compound	activation
O=C(CSc1ccccc1)Nc1nnc(/C=C/c2ccccc2)s1	6.5% (inactive)
COc1ccc(Nc2oc(-c3ccccc3Cl)nc2C#N)cc1	6.69% (inactive)
Cc1ccc(CCC(=O)Nc2ncc(Cc3cc(Cl)ccc3Cl)s2)o1	10.6% (inactive)
CCCCCCCCCCOC(=O)Cn1c(COc2cccc(OC)c2)[n+](C)c2ccccc21	19.9% (active)
C=CCn1c(SCC(=O)c2ccc(Br)cc2)nnc1C(C)NC(=O)Cc1ccc(OC)cc1 (centres undefined)	7.14% (inactive)
COC(=O)c1sccc1NC(=O)c1cc(OC)c(OC)c(OC)c1	2.04% (inactive)
COc1cc(/C=C(\C#N)C(=O)Nc2ccc3ccccc3c2)c([N+](=O)[O-])cc1OC	10.3% (inactive)
COc1cc(NC(=O)c2cncc(-c3ccc(C#N)cc3)c2)cc(C(=O)Nc2cccc(C(F)(F)F)c2)c1	5.39% (inactive)
Cc1ccc(-c2csc(SCC(=O)Nc3cc(C)on3)n2)cc1	7.19% (inactive)
O=C(Nc1ccc2oc(-c3ccc4ccccc4c3)nc2c1)c1cccs1	5.63% (inactive)
CC(=O)Nc1ccc(-c2csc(NC(=O)Nc3ccccc3)n2)cc1	4.45% (inactive)
COc1ccc(-c2cc(NC=O)c3ncc(-c4ccccc4)n3c2)cc1OC	3.12% (inactive)
COc1ccc2nc(NC(=O)c3ccc(Br)s3)sc2c1	8.88% (inactive)
Cc1ccc(Nc2nnc(SCc3ccccc3)s2)cc1	8.17% (inactive)
Cc1cccc(NC(=O)Nc2cccc(Oc3c(F)c(F)c(F)c(F)c3F)c2)c1	6.53% (inactive)
CCN(CC)C(=O)Oc1ccc(Br)cc1C(=O)Nc1ccc(F)c(Cl)c1	3.45% (inactive)
COc1cccc(CNC(=O)c2nnn(CC(=O)Nc3cc(Cl)ccc3C)c2N)c1	11.8% (inactive)
